# Test results published in ChEMBL document CHEMBL1255376, “Comparative surveillance study of telavancin activity against recently collected gram-positive clinical isolates from across the United States” (2008).
# Experiments:
# Type in all cases: functional
# Streptococcus pyogenes = experiment: Antibacterial activity against Streptococcus pyogenes clinical isolate by broth microdilution method
# Summary of the method: (§1)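 MIC by CLSI broth microdilution in frozen microtiter trays holding serial dilutions of each agent, prepared from standard laboratory powders. E. faecalis ATCC 29212 and ATCC 51299, S. aureus ATCC 29213 and S. pneumoniae ATCC 49619 run in parallel as quality-control strains. Comparator susceptibility interpreted with CLSI breakpoints.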
# Streptococcus agalactiae = experiment: Antibacterial activity against Streptococcus agalactiae clinical isolate by broth microdilution method; summary of the method: as §1
# [1] = Antibacterial activity against Streptococcus sp. Group C clinical isolate by broth microdilution method; summary of the method: as §1
# Streptococcus sp. [2] = experiment: Antibacterial activity against Streptococcus sp. Group F clinical isolate by broth microdilution method
# Summary of the method: (§2)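 MIC by CLSI broth microdilution in frozen microtiter trays holding serial dilutions of each agent, prepared from standard laboratory powders. Comparator susceptibility interpreted with CLSI breakpoints.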
# [3] = Antibacterial activity against Streptococcus sp. Group G clinical isolate by broth microdilution method; summary of the method: as §1
# Streptococcus equinus = experiment: Antibacterial activity against Streptococcus bovis clinical isolate by broth microdilution method; summary of the method: as §1
# [4] = test system: Streptococcus constellatus; experiment: Antibacterial activity against Streptococcus constellatus clinical isolate by broth microdilution method; summary of the method: as §1
# [5] = test system: Streptococcus intermedius; experiment: Antibacterial activity against Streptococcus intermedius clinical isolate by broth microdilution method; summary of the method: as §1
# Streptococcus mitis = experiment: Antibacterial activity against Streptococcus mitis clinical isolate by broth microdilution method; summary of the method: as §1
# Streptococcus oralis = experiment: Antibacterial activity against Streptococcus oralis clinical isolate by broth microdilution method; summary of the method: as §1
# Streptococcus sanguinis = experiment: Antibacterial activity against Streptococcus sanguinis clinical isolate by broth microdilution method; summary of the method: as §1
# Streptococcus sp. [6] = experiment: Antibacterial activity against Streptococcus sp. clinical isolate by broth microdilution method; summary of the method: as §2
# Streptococcus pneumoniae = experiment: Antibacterial activity against penicillin susceptible Streptococcus pneumoniae clinical isolate by broth microdilution method
# Summary of the method: (§3)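 MICs by CLSI broth microdilution in frozen trays pre-loaded with serial dilutions of each agent. Quality-control strains run in parallel: E. faecalis ATCC 29212 and ATCC 51299, S. aureus ATCC 29213, S. pneumoniae ATCC 49619. Comparator susceptibility categories follow CLSI breakpoints. Methicillin resistance in staphylococci assigned from the oxacillin MIC.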
# Enterococcus faecalis [7] = experiment: Antibacterial activity against vancomycin-susceptible Enterococcus faecalis clinical isolate by broth microdilution method; summary of the method: as §3
# Enterococcus faecalis [8] = experiment: Antibacterial activity against vancomycin- and teichoplanin-nonsusceptible Enterococcus faecalis clinical isolate by broth microdilution method; summary of the method: as §3
# Enterococcus faecalis [9] = experiment: Antibacterial activity against vancomycin-resistant and teichoplanin-susceptible Enterococcus faecalis clinical isolate by broth microdilution method; summary of the method: as §3
# Enterococcus faecium [10] = experiment: Antibacterial activity against vancomycin-susceptible Enterococcus faecium clinical isolate by broth microdilution method; summary of the method: as §1
# Enterococcus faecium [11] = experiment: Antibacterial activity against vancomycin- and teichoplanin-nonsusceptible Enterococcus faecium clinical isolate by broth microdilution method; summary of the method: as §3
# Enterococcus faecium [12] = experiment: Antibacterial activity against vancomycin-resistant and teichoplanin-susceptible Enterococcus faecium clinical isolate by broth microdilution method; summary of the method: as §3
smiles,measurement,setting,value
CC1(C)S[C@@H]2[C@H](NC(=O)Cc3ccccc3)C(=O)N2[C@H]1C(=O)O [PENICILLIN G],MIC,Streptococcus pyogenes,≤ 0.06 µg/mL
same,MIC50,Streptococcus pyogenes,≤ 0.06 µg/mL
same,MIC90,Streptococcus pyogenes,≤ 0.06 µg/mL
same,MIC,Streptococcus agalactiae,≤ 0.06 µg/mL
same,MIC50,Streptococcus agalactiae,≤ 0.06 µg/mL
same,MIC90,Streptococcus agalactiae,≤ 0.06 µg/mL
same,MIC,[1],≤ 0.06 µg/mL
same,MIC50,[1],≤ 0.06 µg/mL
same,MIC90,[1],≤ 0.06 µg/mL
same,MIC,Streptococcus sp. [2],≤ 0.06 µg/mL
same,MIC50,Streptococcus sp. [2],≤ 0.06 µg/mL
same,MIC90,Streptococcus sp. [2],≤ 0.06 µg/mL
same,MIC,[3],≤ 0.06 µg/mL
same,MIC50,[3],≤ 0.06 µg/mL
same,MIC90,[3],≤ 0.06 µg/mL
same,MIC,Streptococcus equinus,≤ 0.06 µg/mL
same,MIC50,Streptococcus equinus,≤ 0.06 µg/mL
same,MIC90,Streptococcus equinus,1 µg/mL
same,MIC,[4],≤ 0.06 µg/mL
same,MIC50,[4],≤ 0.06 µg/mL
same,MIC90,[4],1 µg/mL
same,MIC,[5],≤ 0.06 µg/mL
same,MIC50,[5],≤ 0.06 µg/mL
same,MIC90,[5],1 µg/mL
same,MIC,Streptococcus mitis,≤ 0.06 µg/mL
same,MIC50,Streptococcus mitis,≤ 0.06 µg/mL
same,MIC90,Streptococcus mitis,1 µg/mL
same,MIC,Streptococcus oralis,≤ 0.06 µg/mL
same,MIC50,Streptococcus oralis,≤ 0.06 µg/mL
same,MIC90,Streptococcus oralis,1 µg/mL
same,MIC,Streptococcus sanguinis,≤ 0.06 µg/mL
same,MIC50,Streptococcus sanguinis,≤ 0.06 µg/mL
same,MIC90,Streptococcus sanguinis,1 µg/mL
same,MIC,Streptococcus sp. [6],≤ 0.06 µg/mL
same,MIC50,Streptococcus sp. [6],≤ 0.06 µg/mL
same,MIC90,Streptococcus sp. [6],1 µg/mL
same,MIC,Streptococcus pneumoniae,≤ 0.06 µg/mL
same,MIC50,Streptococcus pneumoniae,≤ 0.06 µg/mL
same,MIC90,Streptococcus pneumoniae,≤ 0.06 µg/mL
CC1(C)S[C@@H]2[C@H](NC(=O)[C@H](N)c3ccccc3)C(=O)N2[C@H]1C(=O)O [AMPICILLIN],MIC50,Enterococcus faecalis [7],1 µg/mL
same,MIC90,Enterococcus faecalis [7],1 µg/mL
same,MIC50,Enterococcus faecalis [8],1 µg/mL
same,MIC90,Enterococcus faecalis [8],2 µg/mL
same,MIC,Enterococcus faecalis [9],0.5 µg/mL
same,MIC50,Enterococcus faecium [10],128 µg/mL
same,MIC90,Enterococcus faecium [10],> 128 µg/mL
same,MIC50,Enterococcus faecium [11],128 µg/mL
same,MIC90,Enterococcus faecium [11],> 128 µg/mL
same,MIC50,Enterococcus faecium [12],128 µg/mL
